Source: PubChem (several laboratories)
Efflux pump inh: inhibitors of Candida efflux pumps in yeast, primary screen, S. cerevisiae, Nile Red, multiplex. S. cerevisiae Candida pump triplex. inhibition, % at 10 µM. 0.44% of 330,000 active. AID 485275, 2010;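 active = plate passing quality check with inhibition over a set limit, or well fluorescence over plate mean plus 4 SD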;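 note: Nile Red retained in pooled yeast measured as flow cytometry median fluorescence; 0% = buffer negative control and 100% = Enniatin B positive control; higher means more Nile Red kept so more efflux inhibition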
SUMO Mot1 rescue: yeast Mot1-301 growth rescue at high temperature, primary screen, SUMOylation pathway inhibitor project, S. cerevisiae, ATP luminescence, 38.5C | S. cerevisiae Mot1-301 growth rescue; percent above DMSO median, 100 means doubled | growth rescue, % at 18.8 µM | 1% of 320,000 active;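 active = every valid replicate shows activation above 250% relative to neutral control wells; inactive = the rest, any valid replicate at or below 250%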;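 note: OY570 slx delta 5 strain wells were the positive control but not used for scaling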
ARNT TACC3 PPI: disruptors of ARNT/TACC3 protein interaction, primary screen, biochemical, AlphaScreen, single concentration | Transforming acidic coiled-coil-containing protein 3 (Homo sapiens), Q9Y6A5 | AID 623870, 2012 | 0.66% of 390,000 active | inhibition, % at 9.99 µM | AlphaScreen His-ARNT PAS-B/GST-TACC3 binding, luminescence; TACC3 fragment carries E629A point mutation;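 active = mean inhibition of replicates at least 50% and at least half of replicates each reaching 50%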;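 note: 0% = complete ARNT plus TACC3 wells and 100% = ARNT alone without TACC3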
Cardiac RTF inh: cardiac RTF calcium sensitivity inhibitors, primary screen, biochemical, IANBD-TnC fluorescence, EC70 calcium | 0.12% of 340,000 active | AID 493244, 2011 | inhibition, % at 7.15 µM | Troponin I, cardiac muscle (Homo sapiens) + Troponin T, cardiac muscle (Homo sapiens) + … | IANBD-labeled cardiac RTF, Ca2+ fluorescence;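 active = inhibition above the mean inhibition of all tested compounds plus 3 SD, cut at about 17% in these data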;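 note: assay run at fixed EC70 calcium of 1.6 mM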
UCH37 DUB inh: inhibitors of human UCH37 deubiquitinase, primary screen, biochemical, Ub-AMC cleavage, fluorescence | purified proteasome/UCH37 | inhibition, % (no concentration beside the values) | AID 588478, 2011 | Ubiquitin carboxyl-terminal hydrolase isozyme L5 (Homo sapiens), Q9Y5K5 | 0.33% of 330,000 active;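 active = mean inhibition over replicate wells above about 20%, limit read from the data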;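 note: 0% = compound-free wells with enzyme and 100% = wells lacking proteasome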
Target sequence (Q9Y5K5 whole entry, looked up): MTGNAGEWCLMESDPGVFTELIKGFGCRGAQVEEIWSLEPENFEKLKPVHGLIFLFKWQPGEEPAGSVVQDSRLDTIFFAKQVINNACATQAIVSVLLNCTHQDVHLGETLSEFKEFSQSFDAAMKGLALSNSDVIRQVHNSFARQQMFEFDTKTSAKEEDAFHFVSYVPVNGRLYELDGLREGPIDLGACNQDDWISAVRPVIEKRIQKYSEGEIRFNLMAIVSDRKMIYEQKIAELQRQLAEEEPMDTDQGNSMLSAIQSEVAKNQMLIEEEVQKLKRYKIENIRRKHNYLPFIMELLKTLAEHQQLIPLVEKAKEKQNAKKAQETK
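Assay system: Proteasome-bound UCH37. Buffer or medium: pH 7.4 Tris-HCl (50 mM) with ovalbumin, ATP-MgCl2, DTT. Incubation: 30 min preincubation with enzyme, 25 min cleavage at room temperature. Measured by: fluorescence, ex 355 nm, em 460 nm. Read-out basis: percent inhibition. Control set: wells without proteasome as full block, compound-free enzyme plus substrate as uninhibited.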
cardiac RTF act: cardiac RTF calcium sensitivity activators, primary screen, biochemical, IANBD-TnC fluorescence, EC20 calcium | Troponin I, cardiac muscle (Homo sapiens) + Troponin T, cardiac muscle (Homo sapiens) + … | IANBD-labeled TnC RTF fluorescence at EC20 calcium; 0% EC20 calcium, 100% full calcium | activation, % at 7.2 µM | 0.24% of 340,000 active | AID 493008, 2010;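 active = activation above the mean over all tested compounds plus 3 SD, cut at about 30% in these data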;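 note: rise in fluorescence read as greater calcium sensitivity of cardiac thin filaments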
* hit, by the source's call; i = inactive; . = no result shown; ! = not confirmed by another sample. In the library only some 2.1% were active in any assay of this set; here they are far more common.

SMILES | Efflux pump inh | SUMO Mot1 rescue | ARNT TACC3 PPI | Cardiac RTF inh | UCH37 DUB inh | cardiac RTF act
O=C(CN1CCN(Cc2ccccc2)CC1)NN=Cc1ccco1 | . | . | . | . | 7.5 | .
Cc1ccc(S(=O)(=O)N(C)N=C2C(=O)N(CC(=O)O)c3ccccc32)cc1 | . | . | . | . | 3.9 | .
COc1ccccc1C=NNC(=O)c1nnn(-c2nonc2N)c1CN(C)c1ccccc1 | . | . | . | . | -2.1 | .
CC(=O)Nc1cccc(C(C)=NNC(=O)c2cccs2)c1 | . | . | . | . | 2.7 | .
COC1=C(Nc2ccc(C)cc2)C(=O)c2ccccc2C1=O | 0.3 | -2.1 | 50.7* | -3.3 | 4.6 | -9.0
COc1ccc(Br)cc1C=NNC(=O)CN1CCN(Cc2ccccc2)CC1 | . | . | . | . | 1.6 | .
O=[N+]([O-])c1cccc(S(=O)(=O)c2ccc(NCCO)c([N+](=O)[O-])c2)c1 | -0.1 | 12.7 | -2.2 | 0.6 | 31.5* | -7.7
CC[n+]1c(/C=C2\Sc3ccccc3N2C)ccc2cccc(C)c21 | . | . | 16.1 | -105.1 | 23.5* | 45.7*
COc1ccc(C(=O)c2sc3nc(C)cc(-c4cccs4)c3c2N)cc1 | . | . | . | -46.6 | -13.1 | 67.7*
CCOC(=O)C1(CC2CC2)CCN(Cc2cnc(-c3ccccc3C)nc2)CC1 | -0.1 | 945.9* | . | -1.9 | -3.2 | 0.6
COC(=O)c1cc(NC(=O)c2ccc([N+](=O)[O-])cc2)c(=O)oc1C | 0.1 | 974.8* | 1.7 | 5.8 | 0.9 | -6.3
N#CC(=NNc1cccc(Cl)c1)C(=O)c1ccccc1 | . | . | . | . | 7.2 | .
CC(C)(C)C1=NN=C2c3ccccc3C(=O)C21 (stereo not drawn) | -0.1 | 675.0* | -4.9 | -5.2 | 5.8 | -7.1
CCCC(=O)NC(c1ccccc1OC)c1ccc2cccnc2c1O (stereo not drawn) | 0.1 | -14.7 | -9.0 | -10.1 | 0.5 | -3.5
CC(C)(C)C(=O)Nc1ccc(S(=O)(=O)c2ccc(NC(=O)C(C)(C)C)cc2)cc1 | 0.0 | 319.7* | 3.1 | -8.9 | 0.1 | 6.8
O=C(NCc1ccc(F)cc1)c1cccc2c1C(=O)c1ccc(N3CCC(Cc4ccccc4)CC3)cc1S2(=O)=O | 2.5 | -17.1 | . | -441.1 | 1.0 | 232.4*
Cc1ccc(S(=O)(=O)N2CCN(C(=O)c3ccccc3)C2C(C)C)cc1 (stereo not drawn) | -0.1 | 278.9* | -3.3 | -6.8 | 2.2 | -2.1
O=C(N/N=C/c1ccccn1)c1cc(-c2ccncc2)nc2ccccc12 | -0.3 | -4.8 | 68.2* | -0.1 | . | 5.4
CCOc1ccc(N(C)c2ccc(/C=C3/SC(=S)NC3=O)cc2)cc1 | 0.1 | 5.6 | -6.2 | -58.5 | . | 44.7*
CCOc1cc(C=NNc2nc(C)cc(=O)[nH]2)ccc1O | . | . | . | . | 6.0 | .
O=C(Nc1ccc(F)cc1F)c1ccc2ncsc2c1 | -0.1 | 334.6* | -0.5 | -1.5 | 2.5 | 1.9
C[C@@H]1CN([C@@H](C)CO)C(=O)Cc2cc(NC(=O)c3ccncc3)ccc2O[C@H]1CN(C)Cc1ccc(Cl)c(Cl)c1 | . | . | 47.8* | . | . | .
OCCN1CCN(c2ncnc3c2sc2nc(N4CCOCC4)c4c(c23)CCC4)CC1 | -0.2 | 9.3 | 12.7 | -4.3 | -70.6 | -0.2
Cc1cc(C=NNC(N)=S)c(C)n1-c1ccc(Cl)c(Cl)c1 | . | . | . | . | -1.9 | .
Cn1cc(/C=N/NC(=O)c2cc3cc(Br)ccc3o2)c2ccccc21 | -0.1 | 7.2 | . | . | . | .
SMILES | Efflux pump inh | SUMO Mot1 rescue | ARNT TACC3 PPI | Cardiac RTF inh | UCH37 DUB inh | cardiac RTF act
CC(=O)c1sc(NN=Cc2ccc(C)cc2)nc1C | . | . | . | . | -5.1 | .
N#C/C(=C\C=C\c1ccccc1)c1nc(-c2ccc3c(c2)OCO3)cs1 | 0.4 | -6.5 | -24.7 | -23.6 | -2.0 | 34.5*
NC(=O)c1cccnc1Oc1ccccc1 | 0.1 | 350.1* | -4.8 | -7.3 | 3.9 | 3.0
Cc1ccc2nc(-c3ccccn3)c(Nc3ccccc3C)n2c1 | -0.2 | 3.8 | 64.5* | -2.8 | -3.3 | -0.9
O=C(CCCSc1ccccc1)Nc1nc(-c2ccccn2)cs1 | -0.3 | 4.3 | 34.9 | -0.3 | 4.3 | 7.4
CC(C)NC(=O)c1sc2nc(-c3cccs3)cc(-c3cccs3)c2c1N | -0.3 | -6.6 | . | . | -7.9 | .
CCCc1c(C(=O)NNc2cccc(Cl)c2)cnn1-c1ccccc1 | 0.1 | 478.2* | -1.4 | 6.9 | 2.2 | -3.0
CCOC(=O)c1c(C)[nH]c(C(=O)NN=Cc2cccc(OC)c2)c1C | . | . | . | . | -1.2 | .
CCOC(=O)C1=C(C)N=c2sc(=Cc3ccc(OCC(=O)O)cc3)c(=O)n2C1c1cc(OC)c(OC)c(OC)c1 (stereo not drawn) | . | . | . | . | 11.0 | .
CC(=O)Nc1ccc(NC2=CC(=NS(=O)(=O)c3cccs3)c3ccccc3C2=O)cc1 | . | . | . | . | 28.8* | .
O=C(CNS(=O)(=O)c1ccc([N+](=O)[O-])cc1)NN=Cc1ccc(O)cc1O | . | . | . | . | 4.1 | .
COc1ccc(S(=O)(=O)N2CCN(C(=O)c3cnc(C)cn3)CC2)cc1 | 0.2 | -1.1 | 1.0 | 1.2 | 33.5* | 5.5
COc1ccccc1NC(=O)C(=NOCc1ccc(F)cc1)C(C)=O | . | . | . | . | 4.2 | .
CS(=O)(=O)N1CCC(Oc2ccccc2C(=O)NC2CCOC2)CC1 (stereo not drawn) | 0.0 | -18.2 | -19.0 | -7.7 | -0.2 | 9.5
O=C(CCN1CCN(Cc2ccccc2)CC1)Nc1ccccc1Cl | 0.0 | 326.7* | -4.6 | -0.9 | 2.8 | -2.0
CSCC[C@H](NC(=O)OC(C)(C)C)C(=O)N/N=C/c1cccc2cccnc12 | 0.1 | -5.7 | 62.2* | 3.2 | . | 2.9
CC(NC(=O)c1ccccc1F)c1nnc(SCc2nc3ccccc3c(=O)[nH]2)n1C (stereo not drawn) | 0.0 | 292.3* | -3.1 | -2.8 | 1.5 | 1.5
C=C(C)C1CC=C(C)C(=NNC(=O)CNc2ccc(C)cc2C)C1 (stereo not drawn) | . | . | . | . | 0.9 | .
Oc1cc(NCc2ccc(Cl)cc2)cc2cccnc12 | -0.1 | -11.9 | 36.7* | -10.5 | 13.7 | 1.8
COc1ccc(OC)c(-c2cc(C(=O)NN=Cc3ccc(F)cc3)c3ccccc3n2)c1 | . | . | . | . | -36.7 | .
O=[N+]([O-])c1ccc(C=NNC(=S)Nc2ccccc2C(F)(F)F)o1 | . | . | . | . | 3.4 | .
C/C(C=NNC(=O)c1ccncc1)=C\c1ccco1 | . | . | . | . | 22.7* | .
Cc1ccc(NC(=O)CCCN2C(=O)/C(=C/C=C/c3ccccc3)SC2=S)cc1 | -1.0 | -6.2 | -27.2 | 0.7 | 10.6 | 10.8
